Structures are written as SMILES. The source made the active and inactive calls. The rule behind the calls is not given here.

The results in this text go back to ChEMBL document CHEMBL1154632, “Synthesis and antimicrobial activity of 7-(2-substituted phenylthiazolidinyl)-benzopyran-2-one derivatives” (2010).

The subject of one experiment is Penicillium roqueforti. The experiment can be described thus: Antifungal activity against Penicillium roqueforti NCIM 712 at 100 ug/ml by agar cup plate method. The experiment is classed as functional. The note with it: read-out: IZ. Summed up: (§1)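 Agar cup plate assay. Strains were obtained from NCL Pune, India, and test compounds were dissolved in DMF. Values are reported as mean (SEM).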
In the case of `Cc1cc(=O)oc2cc(/N=C/c3ccccc3)ccc12`, the zone of inhibition at 100 µg/mL was 11 mm.
On to `Cc1cc(=O)oc2cc(N3C(=O)CSC3c3ccc(O)cc3)ccc12` (stereo unspecified), for which the zone of inhibition at 100 µg/mL came out at 9 mm.
With `Cc1cc(=O)oc2cc(N3C(=O)CSC3c3ccccc3)ccc12` (stereo unspecified), the zone of inhibition at 100 µg/mL worked out at 13 mm.
For `Cc1cc(=O)oc2cc(N3C(=O)CSC3c3ccc(Cl)cc3Cl)ccc12` (stereo unspecified), the zone of inhibition at 100 µg/mL came out at 8 mm.
On the same count and under the same terms, as for `COc1cccc(C2SCC(=O)N2c2ccc3c(C)cc(=O)oc3c2)c1` (stereo unspecified), the figure is 20 mm; as for `Cc1cc(=O)oc2cc(/N=C/c3ccc(Cl)cc3Cl)ccc12`, 9 mm.
Same read-out and setting: next, `Cc1cc(=O)oc2cc(/N=C/c3ccc(F)cc3)ccc12`: 5 mm; `COc1ccc(C2SCC(=O)N2c2ccc3c(C)cc(=O)oc3c2)cc1` (stereo unspecified): 17 mm; `COc1cccc(/C=N/c2ccc3c(C)cc(=O)oc3c2)c1`: 13 mm.
`Cc1cc(=O)oc2cc(/N=C/c3ccc(O)cc3)ccc12`: the zone of inhibition at 100 µg/mL was 8 mm.

The subject of a further experiment is Delftia acidovorans. Put plainly: Antibacterial activity against Pseudomonas desmolytica NCIM 2028 at 50 ug/ml by agar cup plate method. The experiment is classed as functional. As to conditions: read-out: IZ. Summed up:
as §1
Consider `O=C(O)c1cn(C2CC2)c2cc(N3CCNCC3)c(F)cc2c1=O` [CIPROFLOXACIN], for which the zone of inhibition at 50 µg/mL was 18 mm.

Another experiment relates to Delftia acidovorans. The experiment can be described thus: Antibacterial activity against Pseudomonas desmolytica NCIM 2028 at 100 ug/ml by agar cup plate method. The experiment is classed as functional.
Details: not given
The method, boiled down: as §1
As to `Cc1cc(=O)oc2cc(N3C(=O)CSC3c3ccc(O)cc3)ccc12` (stereo unspecified), the “inhibition zone (IZ)” value is “inactive”.
The same measure, in the same setting: as for `COc1ccc(C2SCC(=O)N2c2ccc3c(C)cc(=O)oc3c2)cc1` (stereo unspecified), the entry is “inactive”.
Turning to `Cc1cc(=O)oc2cc(/N=C/c3ccc(O)cc3)ccc12`, the “inhibition zone (IZ)” value was “inactive”.

Staying with this experiment, now noted: read-out: IZ.
Turning to `Cc1cc(=O)oc2cc(/N=C/c3ccccc3)ccc12`, the zone of inhibition at 100 µg/mL turned out to be 10 mm.
Same read-out and setting: as for `Cc1cc(=O)oc2cc(N3C(=O)CSC3c3ccccc3)ccc12` (stereo unspecified), the figure is 14 mm.
In the case of `Cc1cc(=O)oc2cc(N3C(=O)CSC3c3ccc(Cl)cc3Cl)ccc12` (stereo unspecified), the zone of inhibition at 100 µg/mL stood at 11 mm.
In the case of `COc1cccc(C2SCC(=O)N2c2ccc3c(C)cc(=O)oc3c2)c1` (stereo unspecified), the zone of inhibition at 100 µg/mL turned out to be 9 mm.
In the case of `Cc1cc(=O)oc2cc(/N=C/c3ccc(Cl)cc3Cl)ccc12`, the zone of inhibition at 100 µg/mL is 13 mm.
As to `Cc1cc(=O)oc2cc(/N=C/c3ccc(F)cc3)ccc12`, the zone of inhibition at 100 µg/mL worked out at 12 mm.
In the case of `COc1cccc(/C=N/c2ccc3c(C)cc(=O)oc3c2)c1`, the zone of inhibition at 100 µg/mL stood at 8 mm.

Another experiment relates to Escherichia coli. Put plainly: microbe, parasite or virus in culture. As to conditions: NCIM 2666, read-out: IZ.
In the case of `O=C(O)c1cn(C2CC2)c2cc(N3CCNCC3)c(F)cc2c1=O` [CIPROFLOXACIN], the zone of inhibition at 50 µg/mL stood at 30 mm.

The next experiment deals with Bacillus subtilis. Put plainly: microbe, parasite or virus in culture. As to conditions: Staphylococcus aureus, NCIM 2602, read-out: IZ.
Take `O=C(O)c1cn(C2CC2)c2cc(N3CCNCC3)c(F)cc2c1=O` [CIPROFLOXACIN]: the zone of inhibition at 50 µg/mL was found to be 25 mm.

The test system of the next experiment is Aspergillus niger. The experiment can be described thus: Antifungal activity against Aspergillus niger NCIM 813 at 50 ug/ml by agar cup plate method. The experiment is classed as functional. As to conditions: read-out: IZ. Summed up:
as §1
For `COC1=CC(=O)C[C@@H](C)[C@]12Oc1c(Cl)c(OC)cc(OC)c1C2=O` [GRISEOFULVIN], the zone of inhibition at 50 µg/mL was determined as 17 mm.

The test system of the next experiment is Staphylococcus aureus. Put plainly: Antibacterial activity against Staphylococcus aureus NCIM 2602 at 100 ug/ml by agar cup plate method. The note with it: read-out: IZ.
On to `Cc1cc(=O)oc2cc(/N=C/c3ccccc3)ccc12`, for which the zone of inhibition at 100 µg/mL was determined as 11 mm.
Still for that read-out and setting: as for `Cc1cc(=O)oc2cc(N3C(=O)CSC3c3ccc(O)cc3)ccc12` (stereo unspecified), the figure is 4 mm.
Consider `Cc1cc(=O)oc2cc(N3C(=O)CSC3c3ccccc3)ccc12` (stereo unspecified), for which the zone of inhibition at 100 µg/mL worked out at 12 mm.
For `Cc1cc(=O)oc2cc(N3C(=O)CSC3c3ccc(Cl)cc3Cl)ccc12` (stereo unspecified), the zone of inhibition at 100 µg/mL was 7 mm.
The same measure, in the same setting: next, `COc1cccc(C2SCC(=O)N2c2ccc3c(C)cc(=O)oc3c2)c1` (stereo unspecified): 10 mm; `Cc1cc(=O)oc2cc(/N=C/c3ccc(Cl)cc3Cl)ccc12`: 5 mm.
The same measure, in the same setting: as for `Cc1cc(=O)oc2cc(/N=C/c3ccc(F)cc3)ccc12`, the figure is 16 mm.
With `COc1ccc(C2SCC(=O)N2c2ccc3c(C)cc(=O)oc3c2)cc1` (stereo unspecified), the zone of inhibition at 100 µg/mL worked out at 16 mm.
`COc1cccc(/C=N/c2ccc3c(C)cc(=O)oc3c2)c1`: the zone of inhibition at 100 µg/mL was determined as 9 mm.
As for `Cc1cc(=O)oc2cc(/N=C/c3ccc(O)cc3)ccc12`, the zone of inhibition at 100 µg/mL was determined as 4 mm.

Another experiment deals with Bacillus subtilis. Put plainly: Antibacterial activity against Bacillus subtilis NCIM 2613 at 100 ug/ml by agar cup plate method. The note with it: read-out: IZ.
With `Cc1cc(=O)oc2cc(/N=C/c3ccccc3)ccc12`, the zone of inhibition at 100 µg/mL came out at 10 mm.
`Cc1cc(=O)oc2cc(N3C(=O)CSC3c3ccc(O)cc3)ccc12` (stereo unspecified): the zone of inhibition at 100 µg/mL was found to be 9 mm.
`Cc1cc(=O)oc2cc(N3C(=O)CSC3c3ccccc3)ccc12` (stereo unspecified): the zone of inhibition at 100 µg/mL worked out at 19 mm.
The same measure, in the same setting: next, `Cc1cc(=O)oc2cc(N3C(=O)CSC3c3ccc(Cl)cc3Cl)ccc12` (stereo unspecified): 10 mm.
Consider `COc1cccc(C2SCC(=O)N2c2ccc3c(C)cc(=O)oc3c2)c1` (stereo unspecified), for which the zone of inhibition at 100 µg/mL was 17 mm.
Turning to `Cc1cc(=O)oc2cc(/N=C/c3ccc(Cl)cc3Cl)ccc12`, the zone of inhibition at 100 µg/mL was 12 mm.
As to `Cc1cc(=O)oc2cc(/N=C/c3ccc(F)cc3)ccc12`, the zone of inhibition at 100 µg/mL came to 17 mm.
Consider `COc1ccc(C2SCC(=O)N2c2ccc3c(C)cc(=O)oc3c2)cc1` (stereo unspecified), for which the zone of inhibition at 100 µg/mL was 21 mm.
As to `COc1cccc(/C=N/c2ccc3c(C)cc(=O)oc3c2)c1`, the zone of inhibition at 100 µg/mL was 13 mm.
As to `Cc1cc(=O)oc2cc(/N=C/c3ccc(O)cc3)ccc12`, the zone of inhibition at 100 µg/mL worked out at 10 mm.

The test system of a further experiment is Penicillium roqueforti. The experiment can be described thus: Antifungal activity against Penicillium roqueforti NCIM 712 at 50 ug/ml by agar cup plate method. The experiment is classed as functional. The note with it: read-out: IZ. Summed up: as §1
For `COC1=CC(=O)C[C@@H](C)[C@]12Oc1c(Cl)c(OC)cc(OC)c1C2=O` [GRISEOFULVIN], the zone of inhibition at 50 µg/mL came out at 2 mm.

A further experiment has as its system Aspergillus niger. Put plainly: Antifungal activity against Aspergillus niger NCIM 813 at 100 ug/ml by agar cup plate method. The experiment is classed as functional.
Details: not given
Summed up: as §1
Regarding `Cc1cc(=O)oc2cc(/N=C/c3ccc(F)cc3)ccc12`, the “inhibition zone (IZ)” value is “inactive”.

Staying with this experiment, now noted: read-out: IZ.
Consider `Cc1cc(=O)oc2cc(/N=C/c3ccccc3)ccc12`, for which the zone of inhibition at 100 µg/mL came out at 9 mm.
As for `Cc1cc(=O)oc2cc(N3C(=O)CSC3c3ccc(O)cc3)ccc12` (stereo unspecified), the zone of inhibition at 100 µg/mL was found to be 5 mm.
Consider `Cc1cc(=O)oc2cc(N3C(=O)CSC3c3ccccc3)ccc12` (stereo unspecified), for which the zone of inhibition at 100 µg/mL was found to be 8 mm.
On the same count and under the same terms, as for `Cc1cc(=O)oc2cc(N3C(=O)CSC3c3ccc(Cl)cc3Cl)ccc12` (stereo unspecified), the figure is 6 mm; as for `COc1cccc(C2SCC(=O)N2c2ccc3c(C)cc(=O)oc3c2)c1` (stereo unspecified), 13 mm; as for `Cc1cc(=O)oc2cc(/N=C/c3ccc(Cl)cc3Cl)ccc12`, 7 mm.
As to `COc1ccc(C2SCC(=O)N2c2ccc3c(C)cc(=O)oc3c2)cc1` (stereo unspecified), the zone of inhibition at 100 µg/mL came out at 11 mm.
Take `COc1cccc(/C=N/c2ccc3c(C)cc(=O)oc3c2)c1`: the zone of inhibition at 100 µg/mL came out at 11 mm.
With `Cc1cc(=O)oc2cc(/N=C/c3ccc(O)cc3)ccc12`, the zone of inhibition at 100 µg/mL is 6 mm.

For another experiment, the system named is Escherichia coli. Put plainly: Antibacterial activity against Escherichia coli NCIM 2666 at 100 ug/ml by agar cup plate method. The experiment is classed as functional.
Details: not given
The method, boiled down: as §1
On to `Cc1cc(=O)oc2cc(N3C(=O)CSC3c3ccc(O)cc3)ccc12` (stereo unspecified), for which the “inhibition zone (IZ)” value was “inactive”.
On to `Cc1cc(=O)oc2cc(/N=C/c3ccc(O)cc3)ccc12`, for which the “inhibition zone (IZ)” value is “inactive”.

Still in this experiment, the particulars now being: read-out: IZ.
As to `Cc1cc(=O)oc2cc(/N=C/c3ccccc3)ccc12`, the zone of inhibition at 100 µg/mL was 13 mm.
For `Cc1cc(=O)oc2cc(N3C(=O)CSC3c3ccccc3)ccc12` (stereo unspecified), the zone of inhibition at 100 µg/mL was 2 mm.
On the same count and under the same terms, next, `Cc1cc(=O)oc2cc(N3C(=O)CSC3c3ccc(Cl)cc3Cl)ccc12` (stereo unspecified): 15 mm; `COc1cccc(C2SCC(=O)N2c2ccc3c(C)cc(=O)oc3c2)c1` (stereo unspecified): 12 mm; `Cc1cc(=O)oc2cc(/N=C/c3ccc(Cl)cc3Cl)ccc12`: 14 mm.
With `Cc1cc(=O)oc2cc(/N=C/c3ccc(F)cc3)ccc12`, the zone of inhibition at 100 µg/mL is 14 mm.
For the compound `COc1ccc(C2SCC(=O)N2c2ccc3c(C)cc(=O)oc3c2)cc1` (stereo unspecified), the zone of inhibition at 100 µg/mL is 8 mm.
With `COc1cccc(/C=N/c2ccc3c(C)cc(=O)oc3c2)c1`, the zone of inhibition at 100 µg/mL is 11 mm.

The next experiment deals with Staphylococcus aureus. Put plainly: microbe, parasite or virus in culture. The note with it: Bacillus subtilis, NCIM 2613, read-out: IZ.
For the compound `O=C(O)c1cn(C2CC2)c2cc(N3CCNCC3)c(F)cc2c1=O` [CIPROFLOXACIN], the zone of inhibition at 50 µg/mL amounted to 18 mm.
